{"source": "paper PMC11252382", "about": "(Acta Pharmaceutica Sinica. B, 2024)", "key": {"[1]": {"test_system": "primary adult rat cardiomyocytes", "assay": "Iron content of primary cardiomyocytes, TFRC neutralization", "assay_type": "cell-based", "settings": "glycnsisitin A + DOX; with or without NAb-anti-TFRC pretreatment", "how_it_was_run": "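Langendorff-isolated adult rat cardiomyocytes in six-well plates were pretreated ± TFRC-neutralizing antibody, then given DOX and test compound. After two PBS washes, cells were lysed 2 h at room temperature on a shaker. Lysate was mixed 1:1 with permanganate-containing solution A and held 1 h at 60 °C, then cooled. Ferrozine iron reagent was added for 30 min at room temperature. A550 was read and iron calculated from a standard curve.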"}, "[2]": {"test_system": "transferrin", "assay": "Immunoblot of transferrin in heart tissues", "assay_type": "in vivo, mouse"}, "[3]": {"test_system": "DOX-induced HF mice", "assay": "Heart histology", "assay_type": "in vivo, mouse (ICR)", "settings": "compared with cedilanid", "how_it_was_run": "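Heart failure was induced in male ICR mice by a single i.p. DOX dose (15 mg/kg). Test compound (50/100/200 mg/kg), cedilanid ([…]) or PBS was then given i.p. daily on Days 15–28. Hearts were collected on Day 29, fixed in 4% paraformaldehyde and sectioned. H&E staining was scored for myocardial histopathology; Masson trichrome was quantified as relative fibrosis area.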"}, "[4]": {"test_system": "primary adult rat cardiomyocytes", "assay": "Alamar blue assay, DOX-injured primary cardiomyocytes", "assay_type": "cell-based", "how_it_was_run": "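Cardiomyocytes came from male Sprague-Dawley rats (~280 g) by Langendorff perfusion with collagenase II/hyaluronidase/BSA and stepwise CaCl2. Cells were purified by three gravity sedimentations and cultured on laminin in M199 with 10% FBS, penicillin-streptomycin and 1% glutamine. DOX-injured cells received test compound, and viability was read by alamar blue.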"}, "[5]": {"test_system": "TFRC", "assay": "Immunoblot of TFRC in heart tissues", "assay_type": "in vivo, mouse", "settings": "glycnsisitin A with or without DOX, DOX alone in HF tissue"}, "[6]": {"test_system": "primary adult rat cardiomyocytes", "assay": "LDH release of primary cardiomyocytes", "assay_type": "cell-based", "settings": "12 h", "how_it_was_run": "(§1)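 Cardiomyocytes came from male SD rats (about 280 g), isolated by Langendorff collagenase II/hyaluronidase perfusion and purified by three gravity sedimentations. They were cultured on laminin in M199 with 10% FBS, penicillin-streptomycin and glutamine. Cells were exposed with or without DOX and with or without test compound for 12 h. Cells and supernatant were measured with commercial ATP and LDH-activity kits. Mean ± SEM.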"}, "[7]": {"test_system": "primary adult rat cardiomyocytes", "assay": "Trypan blue staining of dead cells, primary cardiomyocytes + DOX", "assay_type": "cell-based"}, "[8]": {"test_system": "primary adult rat cardiomyocytes", "assay": "Mitochondrial ROS by MitoSOX staining", "assay_type": "cell-based", "settings": "10 μmol/L glycnsisitin A with 8.6 μmol/L DOX, 6 h, confocal", "how_it_was_run": "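Primary adult rat cardiomyocytes in glass-bottomed confocal dishes received test compound and/or DOX for 6 h. They were then loaded with MitoSOX Red for 30 min at 37 °C, 5% CO2, in the dark, and washed three times with warm HBSS containing Ca/Mg. Fluorescence was imaged by laser confocal microscopy (ex 396/em 610 nm).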"}, "[9]": {"molecular_target": "T1, transferrin (Homo sapiens, UniProt P02787)", "T1 sequence (P02787 20-698, species assumed)": "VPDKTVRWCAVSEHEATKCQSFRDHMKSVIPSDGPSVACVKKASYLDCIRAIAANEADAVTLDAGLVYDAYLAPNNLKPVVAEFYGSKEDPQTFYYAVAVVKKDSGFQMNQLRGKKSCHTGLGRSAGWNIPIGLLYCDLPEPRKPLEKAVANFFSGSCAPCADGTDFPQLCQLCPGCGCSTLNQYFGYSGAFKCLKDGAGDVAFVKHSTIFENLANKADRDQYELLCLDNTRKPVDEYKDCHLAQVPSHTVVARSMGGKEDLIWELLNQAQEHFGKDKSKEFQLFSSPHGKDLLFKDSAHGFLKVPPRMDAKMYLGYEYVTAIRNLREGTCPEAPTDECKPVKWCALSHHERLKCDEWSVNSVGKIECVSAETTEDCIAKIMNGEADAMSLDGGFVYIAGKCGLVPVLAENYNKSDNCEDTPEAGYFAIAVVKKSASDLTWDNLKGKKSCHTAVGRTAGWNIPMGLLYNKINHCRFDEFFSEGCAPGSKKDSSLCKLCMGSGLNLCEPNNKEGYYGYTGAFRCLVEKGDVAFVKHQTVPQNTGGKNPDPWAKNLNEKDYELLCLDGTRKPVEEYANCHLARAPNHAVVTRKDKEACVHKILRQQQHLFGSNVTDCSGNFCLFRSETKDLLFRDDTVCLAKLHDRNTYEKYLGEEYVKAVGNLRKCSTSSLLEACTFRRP", "assay": "Protein half-life of transferrin after CHX", "assay_type": "cell-based", "settings": "compared with control"}, "[10]": {"test_system": "primary adult rat cardiomyocytes", "assay": "ATP levels of primary cardiomyocytes", "assay_type": "cell-based", "settings": "12 h", "how_it_was_run": "as §1"}, "[11]": {"test_system": "DOX-induced HF mice", "assay": "BNP and NT-proBNP levels in DOX-induced HF mice", "assay_type": "in vivo, mouse (ICR)", "settings": "compared to DOX-induced HF mice", "how_it_was_run": "(§2)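 Male ICR mice (about 40 g, 10-week-old, SPF) received a single i.p. DOX dose of 15 mg/kg; heart failure was established by Day 14. On Days 15–28 they were dosed i.p. daily with test compound (50, 100 or 200 mg/kg), cedilanid 150 mg/kg, or PBS 10 mL/kg. Blood was taken 8 h after dosing on Day 29 and spun 4500 rpm, 15 min, 4 °C. Serum CK and LDH activities and BNP and NT-proBNP were measured by kits. Mean ± SEM.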"}, "[12]": {"test_system": "transferrin–TFRC interaction", "assay": "Cellular immunoprecipitation of transferrin with TFRC", "assay_type": "cell-based", "settings": "anti-His immunoprecipitation, blotted anti-transferrin and anti-TFRC"}, "[13]": {"test_system": "myocardium of DOX-treated mice", "assay": "Myocardial iron content", "assay_type": "in vivo, mouse", "settings": "with or without glycnsisitin A, ferrozine, 550 nm", "how_it_was_run": "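Heart tissue from DOX-induced heart-failure mice (± test compound) was homogenised in lysate. Homogenate was mixed 1:1 with permanganate-containing solution A and held 1 h at 60 °C, then cooled. Iron (ferrozine) detection reagent was added for 30 min at room temperature. Absorbance was read at 550 nm and iron content calculated from a standard curve.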"}, "[14]": {"test_system": "DOX-induced HF mice", "assay": "Survival in acute DOX-induced HF mouse model", "assay_type": "in vivo, mouse (ICR)", "how_it_was_run": "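Male ICR mice (about 40 g, 10 weeks) had acute heart failure induced by a single i.p. 15 mg/kg DOX dose. From Day 15 to 28 they were dosed i.p. daily with test compound (50, 100 or 200 mg/kg), cedilanid 150 mg/kg or PBS 10 mL/kg. Deaths were recorded daily, and survival was analysed by Kaplan–Meier.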"}, "[15]": {"test_system": "DOX-induced HF mice", "assay": "Serum CK and LDH activity in DOX-induced HF mice", "assay_type": "in vivo, mouse (ICR)", "settings": "glycnsisitin A i.p. daily Days 15–28", "how_it_was_run": "as §2"}, "[16]": {"test_system": "TFRC", "assay": "Relative mRNA level of TFRC in cardiomyocytes", "assay_type": "cell-based", "settings": "cultured cardiomyocytes"}, "[17]": {"test_system": "primary adult rat cardiomyocytes", "assay": "ATP content of primary cardiomyocytes, TFRC neutralization", "assay_type": "cell-based", "settings": "DOX-injured cardiomyocytes + glycnsisitin A; with or without NAb-anti-TFRC", "how_it_was_run": "(§3)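 Adult cardiomyocytes were isolated from male Sprague-Dawley rats (about 280 g) by Langendorff perfusion with collagenase II and hyaluronidase. They were purified by three gravity sedimentations and cultured on laminin in M199 with 10% FBS, pen-strep and glutamine. Cells were pretreated with TFRC-neutralizing antibody (level not stated), then given DOX ± test compound for 12 h. Cells and supernatant were assayed with commercial LDH-activity or ATP kits. Mean ± SEM.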"}, "[18]": {"test_system": "TFRC", "assay": "Protein half-life of TFRC after CHX", "assay_type": "cell-based", "settings": "compared with control"}, "[19]": {"test_system": "H9C2 cardiomyocytes", "assay": "Alamar blue cell viability, DOX-injured H9C2 cardiomyocytes", "assay_type": "cell-based, rat", "settings": "in vitro model of DOX-induced cardiomyocyte injury", "how_it_was_run": "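H9C2 cells were grown in DMEM with 10% FBS and penicillin-streptomycin at 37 °C, 5% CO2, then seeded at 5000/well overnight. Cells were co-treated with DOX and test compound for 12 h, then incubated 4 h in medium with 10% alamar blue. Fluorescence was read at ex 530/em 590 nm. Viability = (treated − medium)/(control − medium) × 100; EC50 calculated.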"}, "[20]": {"test_system": "DOX-induced HF mice", "assay": "Echocardiography in DOX-induced HF mice", "assay_type": "in vivo, mouse (ICR)", "settings": "compared with cedilanid", "how_it_was_run": "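Male ICR mice (~40 g, 10 weeks) got a single i.p. DOX 15 mg/kg, with HF established by Day 14. On Day 28, 8 h post-dose, mice were anesthetized with avertin on a 37 °C table. M-mode short-axis scans at papillary level (10 MHz, 10–20 cycles) gave LVAWd.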"}, "[21]": {"molecular_target": "T1, transferrin", "assay": "Relative mRNA level of transferrin in cardiomyocytes", "assay_type": "cell-based", "settings": "cultured cardiomyocytes"}, "[22]": {"test_system": "primary adult rat cardiomyocytes", "assay": "LDH activity in supernatant of primary cardiomyocytes, TFRC neutralization", "assay_type": "cell-based", "settings": "DOX + glycnsisitin A; with or without TFRC block", "how_it_was_run": "as §3"}, "[23]": {"molecular_target": "T1, transferrin", "assay": "SPR on transferrin-coated CM5 sensor chips", "assay_type": "binding", "how_it_was_run": "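Test compound was flowed over at a range of concentrations and response units recorded. KD was derived by the instrument's evaluation fitting.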"}, "[24]": {"test_system": "HF patients", "settings": "supplementation; ref [8], [9]; cited from earlier work"}, "[25]": {"test_system": "primary adult rat cardiomyocytes", "assay": "Total ROS by DCFH-DA staining, flow cytometry", "assay_type": "cell-based"}, "[26]": {"test_system": "cancer cells", "settings": "clinical limitation; ref [29]; cited from earlier work"}}}
{"compound": "CC(C)[C@@H]1NC(=O)[C@@H]2Cc3ccc(cc3)O[C@H]3C[C@H](NC3=O)C(=O)N3CCC[C@H]3C(=O)N[C@@H](Cc3ccc(O)cc3)C(=O)N[C@@H](C(=O)N[C@@H](C(C)C)C(=O)N2)c2cc(ccc2O)C[C@@H](C(=O)O)NC1=O", "note": "[Glycnsisitin A]", "values": [{"measurement": "iron content, DOX-treated cardiomyocytes", "setting": "[1]", "result": "restored the decline in iron content"}, {"measurement": "total transferrin level in mouse myocardium", "setting": "[2]; regardless of the presence of DOX", "result": "significantly increased the total transferrin levels"}, {"measurement": "pathology score", "setting": "[3]; H&E", "result": "lower pathology score"}, {"measurement": "collagen deposition", "setting": "[3]; Masson trichrome", "result": "lesser collagen deposition"}, {"measurement": "cell survival (alamar blue)", "setting": "[4]", "result": "proved the primary cell protective function"}, {"measurement": "TFRC level in mouse myocardium", "setting": "[5]", "result": "consistent with the trend observed for TFRC"}, {"measurement": "LDH release, DOX + glycnsisitin A", "setting": "[6]", "result": "significantly suppressed"}, {"measurement": "cardiotoxicity / cell death (trypan blue)", "setting": "[7]; DOX 8.6 μmol/L + glycnsisitin A", "result": "significantly attenuated the cardiotoxicity induced by DOX and reduced cell death"}, {"measurement": "mitochondrial ROS generation", "setting": "[8]", "result": "significantly attenuated the excessive generation of mitochondrial ROS"}, {"measurement": "half-life of transferrin protein (in words)", "setting": "[9]", "result": "could increase the half-life of transferrin protein"}, {"measurement": "total ATP levels following DOX induction", "setting": "[10]; presence vs absence of glycnsisitin A, with DOX", "result": "a substantial difference was observed"}, {"measurement": "total ATP levels, normal conditions", "setting": "[10]; primary cardiomyocytes without DOX", "result": "did not have an impact on ATP levels"}, {"measurement": "BNP level", "setting": "[11]", "result": "lower levels"}, {"measurement": "NT-proBNP level", "setting": "[11]", "result": "lower levels"}, {"measurement": "content of immunoprecipitated transferrin", "setting": "[12]", "result": "much higher"}, {"measurement": "myocardial iron content", "setting": "[13]", "result": "effectively restored to normal"}, {"measurement": "overall survival rate", "setting": "[14]; 200 mg/kg i.p. daily Days 15–28 after DOX 15 mg/kg i.p.", "result": 90, "unit": "%"}, {"measurement": "survival rate, dose dependence", "setting": "[14]; 50, 100, 200 mg/kg i.p. daily Days 15–28 after DOX", "result": "increased in a dose-dependent manner"}, {"measurement": "serum CK activity", "setting": "[15]", "result": "completely reversed"}, {"measurement": "serum LDH activity", "setting": "[15]", "result": "completely reversed"}, {"measurement": "TFRC mRNA level / transcription", "setting": "[16]", "result": "increased the TFRC transcription"}, {"measurement": "ATP production", "setting": "[17]", "result": "noticeably augmented ATP production"}, {"measurement": "TFRC stability (in words)", "setting": "[18]", "result": "decreased TFRC stability"}, {"measurement": "cardioprotective activity, relative to glycnsisitins B and C", "setting": "[19]", "result": "stronger cardioprotective activity than glycnsisitins B and C"}, {"measurement": "diastolic LV anterior wall diameter (LVAWd)", "setting": "[20]", "result": "thicker diastolic LV anterior wall diameter"}, {"measurement": "transferrin mRNA level", "setting": "[21]", "result": "did not affect the mRNA content of transferrin"}, {"measurement": "LDH content in supernatant", "setting": "[22]", "result": "much lower"}, {"measurement": "Kd", "setting": "[23]", "result": 2.41, "unit": "µM"}]}
{"compound": "ferric derisomaltose [ferric derisomaltose (FDI)]", "values": [{"measurement": "HF symptoms and rehospitalization", "setting": "[24]", "result": "could alleviate HF symptoms and reduce rehospitalization"}]}
{"compound": "COc1cccc2c1C(=O)c1c(O)c3c(c(O)c1C2=O)C[C@@](O)(C(=O)CO)C[C@@H]3O[C@H]1C[C@H](N)[C@H](O)[C@H](C)O1", "note": "[DOX, doxorubicin, reference compound]", "values": [{"measurement": "decrease in transferrin expression in heart tissue", "setting": "[2]; DOX-treated mice, immunoblot ratio to GAPDH", "result": "over 50%"}, {"measurement": "TFRC level in mouse myocardium", "setting": "[5]", "result": "decreased levels of both transferrin and TFRC"}, {"measurement": "LDH release, DOX alone", "setting": "[6]", "result": "elevation in the release of lactate dehydrogenase (LDH)"}, {"measurement": "increase in the number of trypan blue-positive cells", "setting": "[7]; 8.6 μmol/L DOX for 24 h, compared with solvent control", "result": "approximately fourfold"}, {"measurement": "ROS levels, DOX alone", "setting": "[25]", "result": "dramatically increased"}, {"measurement": "myocardial iron content", "setting": "[13]", "result": "significant loss of iron"}, {"measurement": "mortality rate", "setting": "[14]; single i.p. 15 mg/kg DOX", "result": 50, "unit": "%"}, {"measurement": "serum CK activity", "setting": "[15]", "result": "markedly increased"}, {"measurement": "serum LDH activity", "setting": "[15]", "result": "markedly increased"}]}
{"compound": "C[C@@H](CN1CC(=O)NC(=O)C1)N1CC(=O)NC(=O)C1", "note": "[dexrazoxane (DXZ), dexrazoxane]", "values": [{"measurement": "chemotherapy resistance", "setting": "[26]", "result": "potential to confer chemotherapy resistance to cancer cells"}]}
